Activity calls are given as the source filed them. The rule behind the calls is not given here.

The text below walks through data of ChEMBL document CHEMBL3585321, “Synthesis and antimicrobial activity of chloramphenicol-polyamine conjugates” (Bioorg Med Chem, 2015).

The subject of series [1] is Escherichia coli. The experiment in a line: Antibacterial activity against Escherichia coli lacking chromosomal rrn alleles and containing pKK35 plasmids possessing 23S rRNA A2503C mutant assessed as inhibition of bacterial growth. In kind it is functional, organism-based.
The test system of series [2] is Staphylococcus aureus. The experiment in a line: Antibacterial activity against wild type Staphylococcus aureus assessed as inhibition of bacterial growth. In kind it is functional, organism-based.
Series [3] has as its system Escherichia coli. The experiment in a line: Antibacterial activity against Escherichia coli Rosetta(DE3) containing rare tRNA genes and chloramphenicol resistant gene in pLysS plasmid assessed as inhibition of bacterial growth. In kind it is functional, organism-based. In short, it runs like this: (§1)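 IC50 from bacterial cultures grown in LB medium without drug or with drug across a range of concentrations, reported in μM. Three independent experiments, each with two replicates, given as mean±SD.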

In series [4] the test system is Staphylococcus aureus. Put plainly: Antibacterial activity against methicillin-resistant Staphylococcus aureus GRE2372 assessed as inhibition of bacterial growth. In kind it is functional, organism-based.
Series [5] deals with Staphylococcus aureus. The experiment in a line: Antibacterial activity against methicillin-resistant Staphylococcus aureus GRE2272 assessed as inhibition of bacterial growth. It is filed as functional, organism-based.
Series [6] concerns Staphylococcus aureus. Put plainly: Antibacterial activity against methicillin-resistant Staphylococcus aureus GRE2691 assessed as inhibition of bacterial growth. It is filed as functional, organism-based.
Series [7] deals with Escherichia coli. Put plainly: Antibacterial activity against wild type Escherichia coli K-12 assessed as inhibition of bacterial growth. It is filed as functional, organism-based.
In series [8] the test system is Escherichia coli. Put plainly: Antibacterial activity against Escherichia coli BL21(DE3) expressing delta-tolC gene assessed as inhibition of bacterial growth. In kind it is functional, organism-based. Put shortly: as §1
The subject of series [9] is Escherichia coli. The experiment in a line: Antibacterial activity against Escherichia coli lacking chromosomal rrn alleles and containing pKK35 plasmids possessing 23S rRNA A2058G mutant assessed as inhibition of bacterial growth. In kind it is functional, organism-based.
In series [10] the test system is Escherichia coli. The experiment in a line: Reduction in spermidine content in Escherichia coli K-12 at 9.4 uM after 3 hrs by UV and mass spectrometry. The settings on record: K-12, 3 h. In kind it is functional.
The test system of series [11] is Escherichia coli. The experiment in a line: Reduction in spermidine content in Escherichia coli K-12 at 9.4 uM by UV and mass spectrometry (reference value: 1.63 +/- 0.5 umol/g w.w). In kind it is functional.
Series [12] has as its system Escherichia coli. The experiment in a line: Reduction in protein content in Escherichia coli K-12 at 9.4 uM (reference value: 57 +/- 6.35 mg/g w.w). It is filed as functional.
Series [13] relates to Escherichia coli K-12. The experiment in a line: Drug level in Escherichia coli K-12 at 9.4 uM by RP-HPLC method. As to conditions: in vivo. It is filed as ADME, organism-based.
For series [14], the system named is Escherichia coli K-12. Put plainly: Drug metabolism in Escherichia coli K-12 assessed as N8,N8-dibenzylspermidine formation at 9.4 uM by RP-HPLC method. In kind it is ADME, organism-based. The settings on record: escherichia coli k-12, in vivo. In short, it runs like this: (§2)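 Washed cells homogenized in 0.6 M HClO4 and centrifuged. Supernatant checked by RP-HPLC for released N8,N8-dibenzylspermidine.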

The test system of series [15] is Escherichia coli. The experiment in a line: Reduction in putrescine content in Escherichia coli K-12 at 9.4 uM by UV and mass spectrometry (reference value: 7.6 +/- 1.2 umol/g w.w). It is filed as functional.
The subject of series [16] is Escherichia coli. The experiment in a line: Reduction in putrescine content in Escherichia coli K-12 at 9.4 uM after 3 hrs by UV and mass spectrometry. It is filed as functional. As to conditions: K-12, 3 h.
The test system of series [17] is Staphylococcus aureus. The experiment in a line: Antibacterial activity against wild type Staphylococcus aureus assessed as inhibition of bacterial growth at antibacterial IC50 level in presence of 10 times IC50 levels of putrescine. In kind it is functional, organism-based. In short, it runs like this: (§3)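 Cells started at A560 0.020 in M9 medium with drug at its own growth IC50, alone or with putrescine, spermidine or spermine at 10×IC50. Cultures run until the drug-free control reached A560 0.800. Growth given as percent of control optical density. At least three experiments, two replicates each, mean±SD, p<0.05.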

In series [18] the test system is Escherichia coli. Put plainly: Antibacterial activity against wild type Escherichia coli K-12 assessed as inhibition of bacterial growth at antibacterial IC50 level in presence of 10 times IC50 levels of spermidine. In kind it is functional, organism-based. Put shortly:
as §3

In series [19] the test system is Escherichia coli. The experiment in a line: Antibacterial activity against wild type Escherichia coli K-12 assessed as inhibition of bacterial growth at antibacterial IC50 level in presence of 10 times IC50 levels of spermine. In kind it is functional, organism-based. In short, it runs like this:
as §3

Series [20] deals with Escherichia coli. Put plainly: Activity of Escherichia coli chloramphenicol acetyltransferase assessed as coenzyme A formation using acetyl coenzyme A at 0.154 mM.
In series [21] the test system is Escherichia coli. The experiment in a line: Antibacterial activity against wild type Escherichia coli K-12 assessed as inhibition of bacterial growth at antibacterial IC50 level in presence of 10 times IC50 levels of putrescine. It is filed as functional, organism-based. Put shortly:
as §3

The subject of series [22] is Staphylococcus aureus. The experiment in a line: Antibacterial activity against wild type Staphylococcus aureus assessed as inhibition of bacterial growth at antibacterial IC50 level in presence of 10 times IC50 levels of spermine. In kind it is functional, organism-based. Put shortly: as §3
Series [23] has as its system Staphylococcus aureus. The experiment in a line: Antibacterial activity against wild type Staphylococcus aureus assessed as inhibition of bacterial growth at antibacterial IC50 level in presence of 10 times IC50 levels of spermidine. In kind it is functional, organism-based. In short, it runs like this:
as §3

Series [24] concerns Escherichia coli. Put plainly: Ratio of Vmax to Km for Escherichia coli chloramphenicol acetyltransferase assessed as coenzyme A formation using acetyl coenzyme A at 0.154 mM.
Series [25] concerns Escherichia coli K-12. Put plainly: Drug metabolism in Escherichia coli K-12 assessed as N8,N8-dibenzylspermidine formation at 35.5 uM by RP-HPLC method. As to conditions: escherichia coli k-12, in vivo. In kind it is ADME, organism-based. Put shortly:
as §2

The test system of series [26] is Escherichia coli K-12. Put plainly: Drug level in Escherichia coli K-12 at 35.5 uM by RP-HPLC method. It is filed as ADME, organism-based. The settings on record: in vivo.
For series [27], the system named is Escherichia coli. Put plainly: Reduction in putrescine content in Escherichia coli K-12 at 35.5 uM by UV and mass spectrometry (reference value: 7.6 +/- 1.2 umol/g w.w). In kind it is functional.
For series [28], the system named is Escherichia coli. The experiment in a line: Reduction in spermidine content in Escherichia coli K-12 at 35.5 uM by UV and mass spectrometry (reference value: 1.63 +/- 0.5 umol/g w.w). In kind it is functional.
Series [29] has as its system Escherichia coli. Put plainly: Reduction in spermidine content in Escherichia coli K-12 at 35.5 uM after 3 hrs by UV and mass spectrometry. It is filed as functional. As to conditions: K-12, 3 h.
A short description of series [30]: Inhibition of Escherichia coli K-12 70S ribosome poly(U)-programmed ribosome (complex C) bearing tRNAPhe at E-site and Ac[3H]Phe-tRNA at P-site assessed as reduction in peptide bond formation using puromycin(S) substrate.
The subject of series [31] is Escherichia coli. The experiment in a line: Reduction in protein content in Escherichia coli K-12 at 35.5 uM (reference value: 57 +/- 6.35 mg/g w.w). In kind it is functional.
Series [32] relates to Escherichia coli. Put plainly: Reduction in putrescine content in Escherichia coli K-12 at 35.5 uM after 3 hrs by UV and mass spectrometry. It is filed as functional. The settings on record: K-12, 3 h.
The test system of series [33] is Escherichia coli. The experiment in a line: Potency index, ratio of IC50 against wild type Escherichia coli K-12 to IC50 against Escherichia coli BL21(DE3) expressing delta-tolC gene. It is filed as functional.

Usually IC50 stands for the concentration at which inhibition is half-maximal. For the molecule `NCCCNCCCCNCCCNC(=O)CCC(=O)N[C@H](CO)[C@H](O)c1ccc([N+](=O)[O-])cc1`, the IC50 was > 100 µM in the series on Escherichia coli [1]; 45.3 µM in the series with Staphylococcus aureus [2]; > 200 µM with Escherichia coli [3]; > 200 µM in the series on Staphylococcus aureus [4]; > 200 µM in the series with Staphylococcus aureus [5]; > 200 µM with Staphylococcus aureus [6]. Moreover, the IC50 in the series with Escherichia coli [7], in the series with Escherichia coli [8] and in the series with Escherichia coli [9] was > 100 µM each time.

What is called inhibition is the share of the control response that was lost under treatment. For `NCCCN(CCCCN(Cc1ccccc1)Cc1ccccc1)C(=O)CCC(=O)N[C@H](CO)[C@H](O)c1ccc([N+](=O)[O-])cc1` [listing 1 of 2 here], the inhibition at 9.4 µM with Escherichia coli [10] was found to be 80%; in the series with Escherichia coli [16], 75%. For the same molecule, the IC50 with Escherichia coli [1] amounted to 9.4 µM; with Staphylococcus aureus [2], 4.7 µM; in the series on Escherichia coli [3], 19 µM; in the series with Staphylococcus aureus [4] it was 9 µM; in the series with Staphylococcus aureus [5], 7 µM; with Staphylococcus aureus [6], 10 µM. The figures for the IC50 in the series on Escherichia coli [7], with Escherichia coli [8] and with Escherichia coli [9] were 9.4 µM, 9 µM and 9.4 µM, respectively. For the same molecule, the figures for the Activity in the series on Escherichia coli [11], with Escherichia coli [12] and with Escherichia coli [15] were 0.47 µmol/g, 13.1 mg/g and 1.14 µmol/g, respectively. The molecule further gave a Drug uptake with Escherichia coli K-12 [13] of 1.06 µM. Also, the Drug metabolism entry in the series with Escherichia coli K-12 [14] was “metabolite_notdetected”.

As a reminder, the Km is the concentration of substrate that gives half-maximal velocity. In general, Vmax refers to the top rate of the reaction or transport when substrate is in excess. For `NCCCN(CCCCN(Cc1ccccc1)Cc1ccccc1)C(=O)CCC(=O)N[C@H](CO)[C@H](O)c1ccc([N+](=O)[O-])cc1` [listing 2 of 2 here], the “growth inhibition (GI)” value with Staphylococcus aureus [17], in the series on Escherichia coli [18], with Escherichia coli [19], in the series on Escherichia coli [21], in the series with Staphylococcus aureus [22] and in the series on Staphylococcus aureus [23] was “inactive” throughout. Further, the Km with Escherichia coli [20] was 37.7 µM. In addition, in the series with Escherichia coli [20], the Vmax was found to be 1.54 µM/min. Further, the Vmax/Km in the series with Escherichia coli [24] came out at 0.041 min⁻¹.

The term Ki denotes a measure of affinity in units of concentration, obtained from inhibition or displacement. As to `O=C(CCC(=O)N[C@H](CO)[C@H](O)c1ccc([N+](=O)[O-])cc1)NCCCNCCCCN(Cc1ccccc1)Cc1ccccc1`, in the series on Escherichia coli K-12 [25], the Drug metabolism entry is given as “metabolite_notdetected”. Also, in the series with Escherichia coli K-12 [26], the Drug uptake is 3.96 µM. Moreover, the half-inhibitory concentration (IC50) was 37.1 µM in the series on Escherichia coli [1]; 13.7 µM in the series with Staphylococcus aureus [2]; 42.5 µM in the series on Escherichia coli [3]; > 100 µM in the series with Staphylococcus aureus [4]; > 100 µM in the series with Staphylococcus aureus [5]; > 200 µM in the series on Staphylococcus aureus [6]. Moreover, the IC50 with Escherichia coli [7] was determined as 35.5 µM; in the series on Escherichia coli [8], 33.4 µM; in the series with Escherichia coli [9], 32.3 µM. For the same molecule, the “growth inhibition (GI)” value in the series with Staphylococcus aureus [17], with Escherichia coli [18], in the series with Escherichia coli [19], in the series with Escherichia coli [21], with Staphylococcus aureus [22] and with Staphylococcus aureus [23] was “inactive” each time. Besides, the Km with Escherichia coli [20] came out at 53.5 µM. Moreover, the Vmax with Escherichia coli [20] was 4.56 µM/min. The Activity came to 0.46 µmol/g in the series with Escherichia coli [27], 0.35 µmol/g in the series with Escherichia coli [28] and 21.8 mg/g with Escherichia coli [31]. The inhibition at 35.5 µM is 95% in the series on Escherichia coli [29] and 90% in the series with Escherichia coli [32]. Also, the Ki in series [30] was 0.6 µM. Also, in the series with Escherichia coli [24], the Vmax/Km came to 0.085 min⁻¹.

Consider `O=C(N[C@H](CO)[C@H](O)c1ccc([N+](=O)[O-])cc1)C(Cl)Cl` [CHLORAMPHENICOL], for which the IC50 in the series with Escherichia coli [1] was 24.7 µM; in the series with Staphylococcus aureus [2] it was 3.1 µM; with Escherichia coli [3] it was 110 µM; with Staphylococcus aureus [4], 6 µM; with Staphylococcus aureus [5], 8 µM; in the series on Staphylococcus aureus [6] it was 14.5 µM. In addition, the half-maximal inhibitory concentration (IC50) with Escherichia coli [7] came to 6.2 µM; with Escherichia coli [8], 2 µM; in the series on Escherichia coli [9], 15.5 µM. Besides, the “growth inhibition (GI)” value in the series on Staphylococcus aureus [17], with Escherichia coli [18], in the series on Escherichia coli [19], in the series on Escherichia coli [21], in the series with Staphylococcus aureus [22] and in the series on Staphylococcus aureus [23] was “Active” each time. Also, the Michaelis-Menten constant (Km) in the series on Escherichia coli [20] was 59.3 µM. Also, the Vmax in the series with Escherichia coli [20] amounted to 8.23 µM/min. Moreover, the Ki in series [30] was 0.88 µM. Besides, the “Ratio IC50” value in the series on Escherichia coli [33] came to 3. Besides, the Vmax/Km with Escherichia coli [24] stood at 0.139 min⁻¹.
